Key:
[1] = tested on: Pseudomonas putida; experiment: Antimicrobial activity against Pseudomonas putida isolate C231 harboring sul1 to sul3 genes assessed as antibiotic resistance breakpoint by agar dilution method; type: functional
In short: (§1)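 Agar dilution on Iso-Sensitest agar for MICs and resistance breakpoints. Each isolate's inoculum (100 μl) was adjusted to OD600 0.4. Isolates came from soil cores of a field given pig slurry, or from the pig slurry itself. They were picked from nonselective or antibiotic plates incubated aerobically at 28°C, purified by restreaking, checked for sul genes by PCR and identified by 16S rRNA sequencing.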

[2] = tested on: Pseudomonas lini; experiment: Antimicrobial activity against Pseudomonas lini isolate C701 harboring sul1 to sul3 genes assessed as antibiotic resistance breakpoint by agar dilution method; type: functional; in short: as §1
[3] = tested on: Shigella flexneri; experiment: Antimicrobial activity against Shigella flexneri isolate C506 harboring sul1 to sul3 genes assessed as antibiotic resistance breakpoint by agar dilution method; type: functional
In short: (§2)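 Isolates were recovered from manured clay soil or pig slurry on Iso-Sensitest agar at 28°C. sul genes were detected by PCR, and identity was assigned by ~800 bp 16S rRNA sequencing. MICs and resistance breakpoints were found by agar dilution on Iso-Sensitest agar, with each inoculum (100 μl) adjusted to OD600 0.4.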

[4] = tested on: Acinetobacter lwoffii; experiment: Antimicrobial activity against Acinetobacter lwoffii isolate C141 harboring sul1 to sul3 genes assessed as antibiotic resistance breakpoint by agar dilution method; type: functional; in short: as §1
[5] = Antimicrobial activity against Psychrobacter ikaite isolate C20 harboring sul1 to sul3 genes assessed as antibiotic resistance breakpoint by agar dilution method; type: functional; in short: as §1
[6] = tested on: Acinetobacter calcoaceticus; experiment: Antimicrobial activity against Acinetobacter calcoaceticus isolate C35 harboring sul1 to sul3 genes assessed as antibiotic resistance breakpoint by agar dilution method; type: functional; in short: as §1
[7] = tested on: Acinetobacter rhizosphaerae; experiment: Antimicrobial activity against Acinetobacter rhizosphaerae isolate C44 harboring sul1 to sul3 genes assessed as antibiotic resistance breakpoint by agar dilution method; type: functional; in short: as §1
[8] = tested on: Acinetobacter lwoffii; experiment: Antimicrobial activity against Acinetobacter lwoffii isolate C2 harboring sul1 to sul3 genes assessed as antibiotic resistance breakpoint by agar dilution method; type: functional; in short: as §1
[9] = tested on: Pseudomonas borealis; experiment: Antimicrobial activity against Pseudomonas borealis isolate C5 harboring sul1 to sul3 genes assessed as antibiotic resistance breakpoint by agar dilution method; type: functional; in short: as §1
[10] = tested on: Aerococcus viridans; experiment: Antimicrobial activity against Aerococcus viridans isolate PGS21 harboring sul1 to sul3 genes assessed as antibiotic resistance breakpoint by agar dilution method; type: functional; in short: as §1
[11] = tested on: Aerococcus viridans; experiment: Antimicrobial activity against Aerococcus viridans isolate PGS22 harboring sul1 to sul3 genes assessed as antibiotic resistance breakpoint by agar dilution method; type: functional; in short: as §1
[12] = tested on: Acinetobacter calcoaceticus; experiment: Antimicrobial activity against Acinetobacter calcoaceticus isolate C36 harboring sul1 to sul3 genes assessed as antibiotic resistance breakpoint by agar dilution method; type: functional; in short: as §1
[13] = tested on: Acinetobacter baumannii; experiment: Antimicrobial activity against Acinetobacter baumannii isolate C442 harboring sul1 to sul3 genes assessed as antibiotic resistance breakpoint by agar dilution method; type: functional; in short: as §1
[14] = tested on: Arthrobacter arilaitensis; experiment: Antimicrobial activity against Arthrobacter arilaitensis isolate C361 harboring sul1 to sul3 genes assessed as antibiotic resistance breakpoint by agar dilution method; type: functional, Glutamicibacter arilaitensis; in short: as §1
[15] = Antimicrobial activity against Psychrobacter ikaite isolate C713 harboring sul1 to sul3 genes assessed as antibiotic resistance breakpoint by agar dilution method; type: functional; in short: as §2
[16] = tested on: Acinetobacter lwoffii; experiment: Antimicrobial activity against Acinetobacter lwoffii isolate C15 harboring sul1 to sul3 genes assessed as antibiotic resistance breakpoint by agar dilution method; type: functional; in short: as §1
[17] = tested on: Acinetobacter lwoffii; experiment: Antimicrobial activity against Acinetobacter lwoffii isolate C37 harboring sul1 to sul3 genes assessed as antibiotic resistance breakpoint by agar dilution method; type: functional; in short: as §1
[18] = tested on: Bacillus psychrodurans; experiment: Antimicrobial activity against Bacillus psychrodurans isolate C328 harboring sul1 to sul3 genes assessed as antibiotic resistance breakpoint by agar dilution method; type: functional, Psychrobacillus psychrodurans; in short: as §1
[19] = Antimicrobial activity against Acinetobacter sp. N2 isolate C439 harboring sul1 to sul3 genes assessed as antibiotic resistance breakpoint by agar dilution method; type: functional; in short: as §1
[20] = tested on: Lysinibacillus sphaericus; experiment: Antimicrobial activity against Bacillus sphaericus isolate C237 harboring sul1 to sul3 genes assessed as antibiotic resistance breakpoint by agar dilution method; type: functional; in short: as §1
[21] = tested on: Acinetobacter lwoffii; experiment: Antimicrobial activity against Acinetobacter lwoffii isolate PGS47 harboring sul1 to sul3 genes assessed as antibiotic resistance breakpoint by agar dilution method; type: functional; in short: as §1
[22] = tested on: Psychrobacter frigidicola; experiment: Antimicrobial activity against Psychrobacter frigidicola isolate C712 harboring sul1 to sul3 genes assessed as antibiotic resistance breakpoint by agar dilution method; type: functional; in short: as §1
[23] = Antimicrobial activity against Psychrobacter sp. DY9-2 isolate C711 harboring sul1 to sul3 genes assessed as antibiotic resistance breakpoint by agar dilution method; type: functional; in short: as §2
[24] = Antimicrobial activity against Acinetobacter sp. An9 isolate PGS49 harboring sul1 to sul3 genes assessed as antibiotic resistance breakpoint by agar dilution method; type: functional; in short: as §1

Row | SMILES | Activity [1] [µg/mL] | Activity [2] [µg/mL] | Activity [3] [µg/mL] | Activity [4] [µg/mL] | Activity [5] [µg/mL] | Activity [6] [µg/mL] | Activity [7] [µg/mL] | Activity [8] [µg/mL] | Activity [11] [µg/mL] | Activity [12] [µg/mL] | Activity [13] [µg/mL] | Activity [14] [µg/mL] | Activity [15] [µg/mL] | Activity [16] [µg/mL] | Activity [17] [µg/mL] | Activity [18] [µg/mL] | Activity [19] [µg/mL] | Activity [20] [µg/mL] | Activity [22] [µg/mL] | Activity [23] [µg/mL] | also measured
1 | CC1(C)S[C@@H]2[C@H](NC(=O)[C@H](N)c3ccccc3)C(=O)N2[C@H]1C(=O)O [AMPICILLIN] | 16 | 16 | 16 | 16 |  |  |  |  |  |  |  |  |  |  |  |  |  |  |  |  | 
2 | O=C(N[C@H](CO)[C@H](O)c1ccc([N+](=O)[O-])cc1)C(Cl)Cl [CHLORAMPHENICOL] | 16 |  | 16 | 16 | 16 | 16 | 16 | 16 | 16 | 16 | 16 | 16 | 16 | 16 | 16 | 16 |  |  |  |  | Activity [9]: 16 µg/mL; Activity [10]: 16 µg/mL
3 | NC[C@@H]1O[C@H](O[C@H]2[C@@H](O)[C@H](O[C@@H]3[C@@H](O)[C@H](N)C[C@H](N)[C@H]3O[C@H]3O[C@H](CN)[C@@H](O)[C@H](O)[C@H]3N)O[C@@H]2CO)[C@H](N)[C@@H](O)[C@@H]1O [FRAMYCETIN] | 8 |  | 8 | 8 |  |  | 8 |  | 8 |  |  | 8 |  | 8 |  | 8 |  |  |  |  | 
4 | NC[C@H]1O[C@H](O[C@H]2[C@H](O)[C@@H](O[C@H]3O[C@H](CO)[C@@H](O)[C@H](N)[C@H]3O)[C@H](N)C[C@@H]2N)[C@H](O)[C@@H](O)[C@@H]1O [KANAMYCIN] |  |  | 16 | 16 |  |  |  |  |  |  |  |  |  |  |  | 16 |  |  |  |  | 
5 | CCn1cc(C(=O)O)c(=O)c2ccc(C)nc21 [NALIDIXIC ACID] | 16 | 16 | 16 | 16 | 16 | 16 | 16 | 16 | 16 | 16 | 16 | 16 | 16 | 16 | 16 | 16 | 16 | 16 | 16 | 16 | Activity [21]: 16 µg/mL; Activity [24]: 16 µg/mL
6 | COc1cc(Cc2cnc(N)nc2N)cc(OC)c1OC [TRIMETHOPRIM] |  | 16 | 16 | 16 | 16 | 16 | 16 | 16 |  | 16 |  |  | 16 | 16 | 16 |  | 16 | 16 | 16 | 16 | 
